# Measurements pooled from the literature.
# Each line is one published result; the experiments were not run side by side.
# Target: Insulin receptor (INSR, Homo sapiens, UniProt P06213)
SMILES,assay,setting,measurement,value
CC(C)(C)c1cc(C=C(C#N)C#N)cc(Br)c1O,"enzyme activity, inhibitor",0.5 µM,remaining activity,105%
C#Cc1n[nH]c2c(-c3cn([C@@H](C)c4ccccn4)c(=O)[nH]c3=O)cc(F)cc12,"enzyme activity, inhibitor",0.1 µM,inhibition,9%
O=C(Nc1cccnn1)N1CCN([C@@H]2CCOc3cc(C(F)(F)F)ccc32)CC1,"enzyme activity, inhibitor",20 µM,inhibition,14%
Cc1nn(C)cc1-c1nc2c(N3CCN(Cc4ccc(Cl)cc4)CC3)c(Cl)cnc2[nH]1,"binding, competition with immobilised ligand",1 µM,remaining binding,100%
N#CC1(c2ccccn2)CCN(Cc2cc(C(=O)O)c(=O)n3ccccc23)CC1,"cell-free assay, competition with immobilised ligand",1 µM,remaining binding,74%
Cn1cc(-c2cc(F)cc(N3CCn4c(cc5c4CCCC5)C3=O)c2CO)cc(Nc2ccc(N3CCN(C4COC4)CC3)cn2)c1=O,"enzyme activity, inhibitor",0.1 µM,inhibition,8%
Cn1cncc1[C@@](O)(COc1ccc(C#N)cc1-c1ccc(OC(F)(F)F)cc1)c1ccc(C#N)cc1,"cell-free assay, competition with immobilised ligand",1 µM,remaining binding,84%
C[C@H](C(=O)N[C@H]1COc2ccccc2[C@@H]1S(C)(=O)=O)c1ccc(F)cc1,"enzyme activity, inhibitor",10 µM,inhibition,-14%
O=c1[nH]c2ccccc2n1C1CCN(Cc2ccc(-c3[nH]c4cc5ncnc5cc4nc3-c3ccccc3)cc2)CC1,cell-free assay,0.5 µM,remaining signal,102%
c1ccc(C(NCCNC(c2ccccc2)c2ccccc2)c2ccccc2)cc1,"enzyme activity, inhibitor",10 µM,inhibition,-6%
Cc1ncc(C)n2nc(/C=C/c3nc(N4CCCC4)cc(N4CCOCC4)n3)nc12,"enzyme activity, inhibitor",10 µM,inhibition,37%
Nc1ncc(-c2nc(N3CCOCC3)nc(N3CCOCC3)n2)c(C(F)F)n1,"cell-free assay, competition with immobilised ligand",10 µM,remaining binding,50%
C#Cc1n[nH]c2c(-c3cn([C@@H](C)c4ccccc4)c(=O)[nH]c3=O)cc(F)cc12,"enzyme activity, inhibitor",0.1 µM,inhibition,7.7%
COc1ncccc1-c1cnn2ccc(N3CCN(C(=O)OC(C)C)CC3)nc12,"binding, competition with immobilised ligand",1 µM,remaining binding,95%
Cn1cc(-c2cccc(N3CCc4c(sc5c4CC(C)(C)C5)C3=O)c2CO)cc(Nc2ccncn2)c1=O,"enzyme activity, inhibitor",1 µM,inhibition,6%
